In brackets after ≈: the same amount, converted by molar mass.
What was measured:
[1] = tested on: Mycolicibacterium smegmatis; assay: Antibiofilm activity against Mycobacterium smegmatis mc2 155 ATCC 700084 assessed as inhibition of biofilm formation measured after 24 hrs by crystal violet reporter assay; type: functional, organism-based; details: MC2 155 ATCC 700084, 24 h
[2] = tested on: Mycolicibacterium smegmatis; assay: Antibiofilm activity against Mycobacterium smegmatis mc2 155 ATCC 700084 assessed as dispersion of preformed biofilms measured after 24 hrs by crystal violet reporter assay; type: functional, organism-based; details: MC2 155 ATCC 700084, 24 h
Summary of the method: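 Cultures (48 h) diluted to 0.01 in M9 minimal salts with glucose, MgSO4 and CaCl2 in PVC plates. Biofilm grown stationary at 37 °C for 48 h, washed, then fresh medium with compound added for 24 h at 37 °C. Stained with 0.1% crystal violet 30 min, solubilised in 95% ethanol, OD540 read. Media blanks subtracted. Dispersion calculated against untreated biofilm wells. At least three repeats.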

[3] = tested on: Mycolicibacterium smegmatis; assay: Antibacterial activity against Mycobacterium smegmatis mc2 155 ATCC 700084 assessed as inhibition of bacterial growth incubated for 48 hrs by alamarblue dye based broth microdilution method; type: functional
Summary of the method: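 Inoculum from 48 h cultures set to 5 x 10^5 CFU/mL in 7H9 + ADC. Compound in DMSO two-fold serially diluted from 200 µM top concentration. Stationary 37 °C for 48 h, then alamarBlue for 8 h at 37 °C. MIC is the lowest concentration with no viable bacteria (blue, not pink). Duplicate wells, at least two independent repeats.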

[4] = tested on: Mycolicibacterium smegmatis; assay: Potentiation of Cefotaxime-induced antibacterial activity against Mycobacterium smegmatis mc2 155 ATCC 700084 assessed as fold reduction in Cefotaxime MIC at 60 uM incubated for 48 hrs by alamarblue dye based broth microdilution method; type: functional
Summary of the method: (§1)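 Inoculum from 48 h cultures set to 5 x 10^5 CFU/mL in 7H9 + ADC and pre-dosed with compound from DMSO stock at fixed concentration. β-lactam two-fold serially diluted from top concentration, with an antibiotic-only control series. Stationary 37 °C for 48 h, then alamarBlue for 8 h. MIC is the lowest blue (non-viable) well. Fold reduction is relative to the antibiotic-only MIC. Duplicates, at least two repeats.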

[5] = tested on: Mycolicibacterium smegmatis; assay: Potentiation of oxacillin-induced antibacterial activity against Mycobacterium smegmatis mc2 155 ATCC 700084 assessed as fold reduction in oxacillin MIC at 60 uM incubated for 48 hrs by alamarblue dye based broth microdilution method; type: functional; summary of the method: as §1
[6] = tested on: Mycolicibacterium smegmatis; assay: Potentiation of Cefoxitin-induced antibacterial activity against Mycobacterium smegmatis mc2 155 ATCC 700084 assessed as fold reduction in Cefoxitin MIC at 60 uM incubated for 48 hrs by alamarblue dye based broth microdilution method; type: functional; summary of the method: as §1
[7] = tested on: Mycolicibacterium smegmatis; assay: Potentiation of Ceftazidime-induced antibacterial activity against Mycobacterium smegmatis mc2 155 ATCC 700084 assessed as fold reduction in Ceftazidime MIC at 60 uM incubated for 48 hrs by alamarblue dye based broth microdilution method; type: functional; summary of the method: as §1
[8] = tested on: Mycolicibacterium smegmatis; assay: Potentiation of Ampicillin-induced antibacterial activity against Mycobacterium smegmatis mc2 155 ATCC 700084 assessed as fold reduction in Ampicillin MIC at 60 uM incubated for 48 hrs by alamarblue dye based broth microdilution method; type: functional; summary of the method: as §1
[9] = tested on: Mycolicibacterium smegmatis; assay: Potentiation of Cefotaxime-induced antibacterial activity against Mycobacterium smegmatis mc2 155 ATCC 700084 assessed as Cefotaxime MIC at 60 uM incubated for 48 hrs by alamarblue dye based broth microdilution method (reference value: 128 ug/ml); type: functional; summary of the method: as §1
[10] = tested on: Mycolicibacterium smegmatis; assay: Potentiation of Oxacillin-induced antibacterial activity against Mycobacterium smegmatis mc2 155 ATCC 700084 assessed as Oxacillin MIC at 60 uM incubated for 48 hrs by alamarblue dye based broth microdilution method (Rvb =512 ug/ml); type: functional; summary of the method: as §1
[11] = tested on: Mycolicibacterium smegmatis; assay: Potentiation of Cefoxitin-induced antibacterial activity against Mycobacterium smegmatis mc2 155 ATCC 700084 assessed as Cefoxitin MIC at 60 uM incubated for 48 hrs by alamarblue dye based broth microdilution method (reference value: 16 ug/ml); type: functional; summary of the method: as §1
[12] = tested on: Mycolicibacterium smegmatis; assay: Potentiation of Ceftazidime-induced antibacterial activity against Mycobacterium smegmatis mc2 155 ATCC 700084 assessed as Ceftazidime MIC at 60 uM incubated for 48 hrs by alamarblue dye based broth microdilution method (reference value: 512 ug/ml); type: functional; summary of the method: as §1
[13] = tested on: Mycolicibacterium smegmatis; assay: Potentiation of Ampicillin-induced antibacterial activity against Mycobacterium smegmatis mc2 155 ATCC 700084 assessed as Ampicillin MIC at 60 uM incubated for 48 hrs by alamarblue dye based broth microdilution method (reference value: 128 ug/ml); type: functional; summary of the method: as §1
[14] = Hemolytic activity in sheep RBC assessed as hemolysis at 500 uM measured after 1 hr by UV spectrometer analysis; type: ADME, cell-based, Ovis aries, Erythrocyte; details: sheep red blood cells (erythrocytes), read-out: Activity
Summary of the method: (§2)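 Mechanically defibrinated sheep blood was centrifuged, and the cells were washed and resuspended in PBS three times, then diluted 10-fold. Compound was added from DMSO stock. Controls were 1% Triton X (100% lysis) and PBS (zero lysis). Samples were incubated 1 h at 37 °C with shaking at 200 rpm, then centrifuged. Supernatant was diluted 40-fold in distilled water and read at A540. Run in duplicate, repeated at least twice.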

[15] = Hemolytic activity in sheep RBC assessed as hemolysis at 200 uM measured after 1 hr by UV spectrometer analysis; type: ADME, cell-based, Ovis aries, Erythrocyte; details: sheep red blood cells (erythrocytes), read-out: Activity; summary of the method: as §2

Compound: CCCn1cc(-c2ccnc(N)n2)c2ccc(Br)cc21
- IC50 [1]: 34.5 µM
- EC50 [2]: > 50 µM

Compound: Cc1ccc2[nH]cc(-c3ccnc(N)n3)c2c1
- IC50 [1]: 15.7 µM
- EC50 [2]: > 50 µM

Compound: Cn1cc(-c2ccnc(N)n2)c2ccc(Br)cc21
- IC50 [1]: 26.7 µM
- EC50 [2]: > 50 µM

Compound: CC(C)Cn1cc(-c2ccnc(N)n2)c2cc(Br)ccc21
- IC50 [1]: 14.9 µM
- EC50 [2]: > 50 µM

Compound: Nc1nc(-c2c[nH]c3ccc(Br)cc23)c[nH]1
- IC50 [1]: 9.5 µM
- EC50 [2]: > 50 µM
- MIC [3]: 100 µM (≈ 27.7 µg/mL)

Compound: CN(C)c1nccc(-c2c[nH]c3ccc(Br)cc23)n1
- IC50 [1]: 14.3 µM
- EC50 [2]: 35.7 µM
- fold change (FC) [4]: 0
- fold change (FC) [5]: 0
- fold change (FC) [6]: 0
- fold change (FC) [7]: 0
- fold change (FC) [8]: 2
- MIC [9]: 128 µg/mL
- MIC [10]: 512 µg/mL
- MIC [11]: 16 µg/mL
- MIC [12]: 512 µg/mL
- MIC [13]: 64 µg/mL
- MIC [3]: ≥ 200 µM

Compound: Nc1nccc(-c2c[nH]c3cc(I)ccc23)n1
- IC50 [1]: 13.2 µM
- EC50 [2]: 29.4 µM
- fold change (FC) [4]: 0
- fold change (FC) [5]: 0
- fold change (FC) [6]: 0
- fold change (FC) [7]: 0
- fold change (FC) [8]: 0
- MIC [9]: 128 µg/mL
- MIC [10]: 512 µg/mL
- MIC [11]: 16 µg/mL
- MIC [12]: 512 µg/mL
- MIC [13]: 128 µg/mL
- MIC [3]: ≥ 200 µM

Compound: Brc1ccc2[nH]cc(-c3ccnc(NCc4ccccc4)n3)c2c1
- IC50 [1]: 6.9 µM
- EC50 [2]: 28.3 µM
- fold change (FC) [4]: 2
- fold change (FC) [5]: 2
- fold change (FC) [6]: 0
- fold change (FC) [7]: 0
- fold change (FC) [8]: 2
- hemolysis at 1 h, 500 µM [14]: 32%
- hemolysis at 1 h, 200 µM [15]: 9%
- MIC [9]: 64 µg/mL
- MIC [10]: 256 µg/mL
- MIC [11]: 16 µg/mL
- MIC [12]: 512 µg/mL
- MIC [13]: 64 µg/mL
- MIC [3]: ≥ 200 µM

Compound: CCCCn1cc(-c2ccnc(N)n2)c2ccc(Br)cc21
- IC50 [1]: > 50 µM
- EC50 [2]: > 50 µM
- hemolysis at 1 h, 500 µM [14]: 73%
- hemolysis at 1 h, 200 µM [15]: 56%

Compound: CCCCCn1cc(-c2ccnc(N)n2)c2cc(Br)ccc21
- IC50 [1]: > 50 µM
- EC50 [2]: > 50 µM

Compound: Nc1nccc(-c2cn(Cc3ccccc3)c3cc(Br)ccc23)n1
- IC50 [1]: 27.3 µM
- EC50 [2]: > 50 µM

Compound: Nc1ncc(-c2c[nH]c3ccc(Cl)cc23)[nH]1
- IC50 [1]: 16 µM
- EC50 [2]: > 50 µM

Compound: Nc1ncc(-c2c[nH]c3cc(Cl)ccc23)[nH]1
- IC50 [1]: 10.3 µM
- EC50 [2]: 33.7 µM

Compound: Nc1ncc(-c2c[nH]c3ccc(F)cc23)[nH]1
- IC50 [1]: 40.2 µM
- EC50 [2]: > 50 µM

Compound: Nc1nccc(-c2c[nH]c3ccccc23)n1
- IC50 [1]: 29.5 µM
- EC50 [2]: > 50 µM

Compound: Nc1nccc(-c2c[nH]c3ccc(Br)cc23)n1 [MERIDIANIN C]
- IC50 [1]: 22.7 µM
- EC50 [2]: > 50 µM

Compound: Nc1nccc(-c2c[nH]c3cc(Br)ccc23)n1 [MERIDIANIN D]
- IC50 [1]: 21.5 µM
- EC50 [2]: 51 µM
- fold change (FC) [4]: 0
- fold change (FC) [5]: 0
- fold change (FC) [6]: 0
- fold change (FC) [7]: 0
- fold change (FC) [8]: 0
- hemolysis at 1 h, 500 µM [14]: 13%
- hemolysis at 1 h, 200 µM [15]: 8%
- MIC [3]: 200 µM (≈ 57.8 µg/mL)

From ChEMBL document CHEMBL4699393, “Meridianin D analogues possess antibiofilm activity against Mycobacterium smegmatis” (RSC Med Chem, 2020)
